The values that follow come from ChEMBL document CHEMBL2396592, “Discovery of Dap-3 polymyxin analogues for the treatment of multidrug-resistant Gram-negative nosocomial infections” (J Med Chem, 2013).

The subject of series [1] is Pseudomonas aeruginosa. The experiment in a line: Antibacterial activity against polymyxin-resistant Pseudomonas aeruginosa clinical isolate 1646 assessed as growth inhibition by broth microdilution method. The series is classed as functional. A digest of the protocol:
(§1)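 Test strain PA-1646 is a P. aeruginosa isolate with a mutated PmrAB two-component system. The system is constitutively active, so the modified lipid A moiety is constantly expressed on the cell surface, giving a polymyxin-resistant phenotype.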

Series [2] deals with Pseudomonas aeruginosa. The experiment in a line: Antibacterial activity against polymyxin-sensitive Pseudomonas aeruginosa 1401 assessed as growth inhibition by broth microdilution method. The series is classed as functional. Put shortly: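 CLSI broth microdilution MIC against P. aeruginosa 1401 (PA01) and 1402 (UC12120), the two strains used in the mouse thigh model.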

The test system of series [3] is Acinetobacter baumannii. The experiment in a line: Antibacterial activity against polymyxin-resistant Acinetobacter baumannii clinical isolate 1649 assessed as growth inhibition by broth microdilution method. The series is classed as functional.
The next series has as its system Escherichia coli. Put plainly: Antibacterial activity against polymyxin-sensitive Escherichia coli isolate 1 assessed as growth inhibition by broth microdilution method. The class given is functional.
For series [4], the system named is Pseudomonas aeruginosa. Put plainly: Bactericidal activity against polymyxin-resistant Pseudomonas aeruginosa clinical isolate 1646. The class given is functional. A digest of the protocol: as §1
The nature of series [5]: Cytotoxicity against human RPTEC after 24 hrs by LDH assay. The class given is cell-based. Particulars: RPTEC cells, read-out: TC50. A digest of the protocol:
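Primary human renal proximal tubule epithelial cells in REGM (EGF, hydrocortisone, epinephrine, insulin, T3, transferrin, gentamycin/amphotericin-B, FBS). After 72 h of growth at 37 °C, 5% CO2, cells were exposed for 24 h to aqueous compound at 100, 67, 44, 30, 20 and 13 μM. LDH release into the supernatant was measured by kit and TC50 (μM) derived, with PMB and PMBN as controls.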

The test system of series [6] is Acinetobacter baumannii. Put plainly: Bactericidal activity against polymyxin-resistant Acinetobacter baumannii clinical isolate 1649. The series is classed as functional.
Series [7] concerns Acinetobacter baumannii. The experiment in a line: Antibacterial activity against polymyxin-sensitive Acinetobacter baumannii clinical isolate 3167 assessed as growth inhibition by broth microdilution method. The class given is functional.
The test system of a further series is Klebsiella pneumoniae. The experiment in a line: Antibacterial activity against polymyxin-sensitive ESBL-positive Klebsiella pneumoniae clinical isolate 3700 assessed as growth inhibition by broth microdilution method. The series is classed as functional.

In brackets after ≈: the same amount, converted by molar mass. *1 amine or outer side, *2 acyl side, *3 side chain or, on linkers, in order; H or OH if unused. Where a SMILES comes first, the peptide text is derived from it. Bridges are numbered along the chain shown (N, C = ends). [ ]: non-standard residue; d: D form. The star is where a group is joined. Isonicotinoyl(2-Ph) = O=C(c1ccnc(-c2ccccc2)c1)*; Benzoyl(3-Ph) = O=C(c1cccc(-c2ccccc2)c1)*; Benzoyl(4-Ph) = O=C(c1ccc(-c2ccccc2)cc1)*; X17 = O=S(=O)(c1cccc(-c2ccccc2)c1)*; X19 = O=C(c1ccnc(-c2cccc(Cl)c2)c1)*; X18 = c1ccc(-c2cccc(N*)c2)cc1; Dab = NCC[C@H](N)C(=O)O; Dap = NC[C@H](N)C(=O)O; CO = O=C([*:1])[*:2] A value given as a limit tells only on which side of the number the result lay.

Take `CC(C)C[C@@H]1NC(=O)[C@@H](Cc2ccccc2)NC(=O)[C@H](CCN)NC(=O)[C@@H](NC(=O)[C@H](CN)NC(=O)[C@@H](NC(=O)[C@H](CCN)NS(=O)(=O)c2cccc(-c3ccccc3)c2)[C@@H](C)O)CCNC(=O)[C@H]([C@@H](C)O)NC(=O)[C@H](CCN)NC(=O)[C@H](CCN)NC1=O` (X17-[Dab]T[Dap][Dab][Dab][dF]L[Dab][Dab]T; lactam 4-C): the MIC in the series on Pseudomonas aeruginosa [1] is 2 µg/mL; in the series with Pseudomonas aeruginosa [2], 0.25 µg/mL; in the series on Acinetobacter baumannii [3], 64 µg/mL; in the series with Escherichia coli, 0.25 µg/mL; with Acinetobacter baumannii [7] it was 1 µg/mL; with Klebsiella pneumoniae, 0.5 µg/mL. Also, the MBC is 4 µg/mL (≈ 3.16 µM) against Pseudomonas aeruginosa [4] and > 64 µg/mL against Acinetobacter baumannii [6]. In [5], the CC50 at 24 h is 42 µM.

Regarding `CC(C)C[C@@H]1NC(=O)[C@@H](Cc2ccccc2)NC(=O)[C@H](CCN)NC(=O)[C@@H](NC(=O)[C@H](CN)NC(=O)[C@@H](NC(=O)[C@H](CCN)NC(=O)c2ccnc(-c3cccc(Cl)c3)c2)[C@@H](C)O)CCNC(=O)[C@H]([C@@H](C)O)NC(=O)[C@H](CCN)NC(=O)[C@H](CCN)NC1=O` (X19-[Dab]T[Dap][Dab][Dab][dF]L[Dab][Dab]T; lactam 4-C), the MIC in the series on Pseudomonas aeruginosa [1] came out at 1 µg/mL; with Pseudomonas aeruginosa [2], 0.5 µg/mL; in the series on Acinetobacter baumannii [3], 0.5 µg/mL; with Escherichia coli, 0.125 µg/mL; with Acinetobacter baumannii [7], 0.25 µg/mL; in the series on Klebsiella pneumoniae, 0.5 µg/mL. For the same molecule, the results for the MBC against Pseudomonas aeruginosa [4] and in the series on Acinetobacter baumannii [6] were 1 µg/mL (≈ 0.791 µM) and 0.5 µg/mL (≈ 0.395 µM), respectively. Besides, in [5], the CC50 at 24 h came out at 34 µM.

Turning to `CC(C)C[C@@H]1NC(=O)[C@@H](Cc2ccccc2)NC(=O)[C@H](CCN)NC(=O)[C@@H](NC(=O)[C@H](CN)NC(=O)[C@@H](NC(=O)[C@H](CCN)NC(=O)c2cccc(-c3ccccc3)c2)[C@@H](C)O)CCNC(=O)[C@H]([C@@H](C)O)NC(=O)[C@H](CCN)NC(=O)[C@H](CCN)NC1=O` ({Benzoyl(3-Ph)}-[Dab]T[Dap][Dab][Dab][dF]L[Dab][Dab]T; lactam 4-C), the MIC in the series on Pseudomonas aeruginosa [1] came to 1 µg/mL; in the series with Pseudomonas aeruginosa [2] it was 0.5 µg/mL; with Acinetobacter baumannii [3], 2 µg/mL; in the series with Escherichia coli it was 0.25 µg/mL; with Acinetobacter baumannii [7] it was 0.25 µg/mL; with Klebsiella pneumoniae, 0.5 µg/mL. The MBC against Pseudomonas aeruginosa [4] and against Acinetobacter baumannii [6] was 2 µg/mL (≈ 1.63 µM) in each case. Also, the CC50 at 24 h in [5] came out at 21 µM.

Take `CC(C)C[C@@H]1NC(=O)[C@@H](Cc2ccccc2)NC(=O)[C@H](CCN)NC(=O)[C@@H](NC(=O)[C@H](CN)NC(=O)[C@@H](NC(=O)[C@H](CCN)NC(=O)c2ccc(-c3ccccc3)cc2)[C@@H](C)O)CCNC(=O)[C@H]([C@@H](C)O)NC(=O)[C@H](CCN)NC(=O)[C@H](CCN)NC1=O` ({Benzoyl(4-Ph)}-[Dab]T[Dap][Dab][Dab][dF]L[Dab][Dab]T; lactam 4-C): the MIC in the series on Pseudomonas aeruginosa [1] amounted to 0.5 µg/mL; in the series with Pseudomonas aeruginosa [2] it was 0.5 µg/mL; in the series on Acinetobacter baumannii [3], 1 µg/mL; with Escherichia coli it was 0.25 µg/mL; in the series on Acinetobacter baumannii [7] it was 0.25 µg/mL; in the series with Klebsiella pneumoniae, 0.25 µg/mL. Moreover, the MBC against Pseudomonas aeruginosa [4] and in the series with Acinetobacter baumannii [6] was 1 µg/mL (≈ 0.813 µM) in each case. In addition, the CC50 at 24 h in series [5] came out at 28 µM.

With `CC(C)C[C@@H]1NC(=O)[C@@H](Cc2ccccc2)NC(=O)[C@H](CCN)NC(=O)[C@@H](NC(=O)[C@H](CN)NC(=O)[C@@H](NC(=O)[C@H](CCN)NC(=O)c2ccnc(-c3ccccc3)c2)[C@@H](C)O)CCNC(=O)[C@H]([C@@H](C)O)NC(=O)[C@H](CCN)NC(=O)[C@H](CCN)NC1=O` ({Isonicotinoyl(2-Ph)}-[Dab]T[Dap][Dab][Dab][dF]L[Dab][Dab]T; lactam 4-C), the MIC in the series with Pseudomonas aeruginosa [1] came to 2 µg/mL; in the series on Pseudomonas aeruginosa [2], 0.25 µg/mL; with Acinetobacter baumannii [3], 1 µg/mL; with Escherichia coli it was 0.125 µg/mL; in the series on Acinetobacter baumannii [7] it was 0.25 µg/mL; in the series on Klebsiella pneumoniae it was 0.25 µg/mL. Moreover, the MBC came out at 4 µg/mL (≈ 3.25 µM) against Pseudomonas aeruginosa [4] and 1 µg/mL (≈ 0.813 µM) against Acinetobacter baumannii [6]. Besides, in [5], the CC50 at 24 h is 82 µM.

Regarding `CC(C)C[C@@H]1NC(=O)[C@@H](Cc2ccccc2)NC(=O)[C@H](CCN)NC(=O)[C@@H](NC(=O)[C@H](CN)NC(=O)[C@@H](NC(=O)[C@H](CCN)NC(=O)Nc2cccc(-c3ccccc3)c2)[C@@H](C)O)CCNC(=O)[C@H]([C@@H](C)O)NC(=O)[C@H](CCN)NC(=O)[C@H](CCN)NC1=O` ({X18-CO}-[Dab]T[Dap][Dab][Dab][dF]L[Dab][Dab]T; lactam 4-C), the MIC in the series with Pseudomonas aeruginosa [1] worked out at 1 µg/mL; in the series with Pseudomonas aeruginosa [2], 0.5 µg/mL; in the series with Acinetobacter baumannii [3], 4 µg/mL; in the series with Escherichia coli, 0.25 µg/mL; with Acinetobacter baumannii [7], 0.25 µg/mL; in the series on Klebsiella pneumoniae it was 0.25 µg/mL. In addition, the MBC against Pseudomonas aeruginosa [4] is 1 µg/mL (≈ 0.804 µM); in the series on Acinetobacter baumannii [6], 4 µg/mL (≈ 3.21 µM). Further, the CC50 at 24 h in [5] amounted to 15 µM.

`CC(C)C[C@@H]1NC(=O)[C@@H](Cc2ccccc2)NC(=O)[C@H](CCN)NC(=O)[C@@H](NC(=O)[C@H](CCN)NC(=O)[C@@H](N)[C@@H](C)O)CCNC(=O)[C@H]([C@@H](C)O)NC(=O)[C@H](CCN)NC(=O)[C@H](CCN)NC1=O` [POLYMYXIN B NONAPEPTIDE] (H-T[Dab][Dab][Dab][dF]L[Dab][Dab]T; lactam 3-C): the MIC with Pseudomonas aeruginosa [1], with Pseudomonas aeruginosa [2], in the series on Acinetobacter baumannii [3], in the series on Escherichia coli, with Acinetobacter baumannii [7] and in the series with Klebsiella pneumoniae was > 64 µg/mL each time. For the same molecule, the MBC with Pseudomonas aeruginosa [4] and against Acinetobacter baumannii [6] was > 64 µg/mL throughout. Also, the CC50 at 24 h in [5] is > 100 µM.
